# Measurements from different studies.
# Protocols differ between the studies behind these lines.
# Mode: inhibitor
# MET: Hepatocyte growth factor receptor (MET, Homo sapiens, UniProt P08581)
SMILES,target,read-out,technique,cells,concentration,inhibition [%]
CNc1cc(Oc2cc(C(=O)Nc3cc(N4CCN(C)CC4)cc(C(F)(F)F)c3)ccc2C)ncn1,MET,target engagement in cells,chemoproteomics,Huh-7,1 µM,-18.4
CN1CC(Oc2cnc(C#N)cc2-c2ccn3nc(NC(=O)C4CC4)cc3c2)C1,MET,enzyme activity,,,1 µM,-19
COc1cc2ncnc(Nc3ccc(Oc4ccccc4)c(C)c3C)c2cc1OC,MET,enzyme activity,,,1 µM,8
CNc1cccc2cc(C(=O)Nc3ccc(C(=O)O)cc3)c(=O)[nH]c12,MET,enzyme activity,,,10 µM,1.4
CN(C)C1CCN(CC#Cc2nn(C3CCCC3)c3nc(NCc4ccccc4)ncc23)C1 (centres unmarked),MET,enzyme activity,FRET,,10 µM,72
COc1cc2ncnc(Nc3ccc(Oc4ccccc4)cc3C)c2cc1OC,MET,enzyme activity,,,1 µM,-1
CC/C(=N\NC(=O)NCc1cccc(O)c1)c1ccc(O)c(C)c1O,"Hepatocyte growth factor receptor (MET, Homo sapiens, UniProt P08581, M1250T)",enzyme activity,,,0.1 µM,-0.2
CNC(=O)c1cc(Oc2ccc(NC(=O)Nc3ccc(Cl)c(C(F)(F)F)c3)cc2)ccn1,MET,enzyme activity,,,10 µM,-13
COc1cc2nccc(Oc3ccc(NC(=O)c4c5n(n(-c6ccc(F)cc6)c4=O)CCCC5)cc3)c2cc1OC,MET,enzyme activity,,,0.1 µM,98
CNC(=O)c1cc2c(Oc3ccc(NC(=O)C4(C(=O)Nc5ccc(F)cc5)CC4)cc3)ccnc2cc1OC,"Hepatocyte growth factor receptor (MET, Homo sapiens, UniProt P08581, Y1230C)",enzyme activity,radiometric,,1 µM,100
O=C(CSc1nc2nccnc2c(=O)n1CCc1ccccc1)Nc1nccs1,MET,enzyme activity,,,10 µM,-2
